In the library only some 1.7% were active in any assay of this set; here they are far more common.
ZTA DNA inh – counter-screen for EBNA-1 inhibitors: inhibitors of Epstein-Barr virus ZTA; P03206; ZTA-DNA binding, fluorescence polarization; inhibition, % at 11 µM; 320,000 tested, 0.15% active; AID 2234; in the data active = inhibition above about 33%
Apaf-1 inh – inhibitors of human Apaf-1 apoptosome. O14727. reconstituted apoptosome caspase-3 activity, DEVD-Rh110 fluorescence. inhibition, % at 20 µM. 330,000 tested, 0.71% active. AID 489030; active = inhibition of at least 40% at 20 µM;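 also: plate controls were DMSO wells for no effect and DEVD-CHO caspase inhibitor wells for full effect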
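Material: reconstituted apoptosome with Apaf-1, cytochrome c, caspase-9, procaspase-3, dATP / Buffer or medium: pH 7.5 Hepes buffer with CHAPS, BSA, DTT / Also added: cytochrome c with DEVD-Rh110 / Schedule: compound with Apaf-1, dATP, procaspase-3 30 min, then 50 min reaction, room temperature / Technique: rhodamine 110 fluorescence at Ex 480/Em 540 nm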
PREPL inhibitor – inhibits the human prolyl oligopeptidase-like enzyme | 320,000 tested, 0.68% active | recombinant PREPL, fluorescence polarization activity-based probe | inhibition, % at 5.96 µM | Q4J6C6; in the data active = inhibition above about 43%;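 also: 0% = enzyme with DMSO and 100% = wells lacking enzyme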
Target sequence (Q4J6C6 whole entry, looked up): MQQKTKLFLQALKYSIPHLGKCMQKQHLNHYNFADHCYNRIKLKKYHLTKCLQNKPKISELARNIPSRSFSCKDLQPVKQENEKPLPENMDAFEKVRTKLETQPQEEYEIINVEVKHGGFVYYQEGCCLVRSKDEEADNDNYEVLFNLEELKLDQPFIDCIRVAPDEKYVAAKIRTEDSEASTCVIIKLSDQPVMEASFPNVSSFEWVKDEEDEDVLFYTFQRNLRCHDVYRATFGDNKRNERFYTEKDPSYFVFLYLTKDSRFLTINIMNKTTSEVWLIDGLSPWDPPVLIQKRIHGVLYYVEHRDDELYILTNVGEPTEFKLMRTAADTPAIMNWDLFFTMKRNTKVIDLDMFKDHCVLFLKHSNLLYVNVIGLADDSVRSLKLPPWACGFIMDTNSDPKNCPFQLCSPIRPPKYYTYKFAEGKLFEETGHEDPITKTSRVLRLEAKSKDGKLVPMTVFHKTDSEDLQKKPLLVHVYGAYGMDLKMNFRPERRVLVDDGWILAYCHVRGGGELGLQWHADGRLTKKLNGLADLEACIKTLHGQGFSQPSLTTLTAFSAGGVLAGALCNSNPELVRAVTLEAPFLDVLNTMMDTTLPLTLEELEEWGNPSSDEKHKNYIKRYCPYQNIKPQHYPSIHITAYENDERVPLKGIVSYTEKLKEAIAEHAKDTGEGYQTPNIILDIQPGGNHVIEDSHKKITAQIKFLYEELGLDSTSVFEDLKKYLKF
UBC13 inh – blocks human UBC13 polyubiquitin chain formation. P61088. TR-FRET. inhibition, % at 20 µM. 330,000 tested, 0.47% active. AID 485273; in the data active = inhibition above about 45%, passing the limit was not always enough
EBNA-1 inhibitor – blocks EBNA-1 binding to DNA. EBNA-1 DNA binding, fluorescence polarization. inhibition, % at 14.8 µM. 300,000 tested, 0.34% active; in the data active = inhibition above about 28%
EBNA-1 confirm – EBNA-1 (EBV) inhibition, confirmation; shares compounds with EBNA-1 inhibitor; Recombinant EBNA-1 DBD, Cy5-DNA fluorescence polarization; inhibition, % at 14.8 µM; 830 tested, 35% active; AID 2292;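 active = mean inhibition across replicates above a set limit taken from the earlier primary screen, cut at about 28% in these data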;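 also: plate controls were EBNA-1 protein with DMSO for no effect and wells lacking EBNA-1 for full effect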
ZTA counter trip – ZTA (EBV) inhibition, triplicate counter-screen | shares compounds with EBNA-1 inhibitor | Zta-ZRE DNA binding, Cy5 fluorescence polarization | inhibition, % at 11.1 µM | 830 tested, under 10 active | AID 2328;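 active = mean inhibition over triplicates above a set limit taken from the primary EBNA-1 screen, cut at about 37% in these data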;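 also: purified full length Zta protein with Cy5 labeled ZRE DNA probe; 0% = Zta with DMSO and 100% = wells lacking Zta protein; inhibitors lower polarization by freeing the labeled DNA probe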
An asterisk follows results filed as active; . = no result shown.

SMILES	ZTA DNA inh	Apaf-1 inh	PREPL inhibitor	UBC13 inh	EBNA-1 inhibitor	EBNA-1 confirm	ZTA counter trip
COc1cccc(Nc2nnc(SCn3nnc4ccccc4c3=O)s2)c1	4.3	4.6	3.4	1.0	43.1*	37.8*	15.9
COC(=O)c1cc(NC(=O)C2CCCN(S(=O)(=O)c3c(C)n[nH]c3C)C2)cc(C(=O)OC)c1 (stereo not given)	-8.8	-12.0	-8.9	-8.1	27.6*	18.2	-0.4
COCCNC(=O)c1cc(-c2ccccc2C)nn1CC1CC(c2cccnc2)=NO1 (stereo not given)	.	10.3	0.6	-11.6	.	.	.
S=C(N/N=C/c1ccc(Br)cc1)N1CCCCC1	-12.7	6.2	-11.7	-0.3	-3.4	.	.
CCn1c(Cc2ccccc2)nnc1SCC(=O)Nc1ccc2c(c1)OCCO2	-0.5	-12.9	4.3	14.3	28.9*	-0.5	4.2
NC(=O)c1cccc(NC(=O)Nc2ccc(Cl)cc2)c1	7.2	10.1	-3.9	-3.4	37.8*	6.8	4.8
CCOc1ccc(NC(=O)c2ccc(NC(=S)NC3CC3)cc2)cc1	16.9	-15.6	2.1	2.5	37.8*	28.4*	-4.6
c1ccc(-c2csc(-c3ccc(-c4csnn4)cc3)n2)cc1	20.3	-8.2	-4.1	-6.1	57.2*	46.4*	11.3
CCN(CC)c1ccc(C(=O)NN)cc1	1.1	-13.4	12.5	-8.5	2.1	.	.
Cc1cccc(/C=C2/Sc3ccc(C(=O)NCCCN4CCOCC4)cc3NC2=O)c1	5.0	17.4	3.9	36.7	2.1	.	.
N#Cc1ccccc1OCC(=O)Nc1c(C(=O)C2CC2)oc2ccccc12	19.1	23.7	-6.0	10.2	30.1*	91.7*	5.0
COC(=O)c1c(C(=O)OC)c(-c2ccc(C)cc2)n2c1CS(=O)(=O)C2	-4.3	3.5	-3.5	-4.4	-2.1	.	.
CN(C)c1ccnc(Nc2ccccc2)c1C#N	-9.2	-1.0	-1.3	-0.9	8.2	.	.
C=CCn1c(SCC(=O)NC(=O)NCc2ccco2)nc2sc(C)c(C)c2c1=O	9.1	11.3	-10.7	-8.2	46.9*	31.7*	2.3
Cc1csc2ncnc(N3CCN(C(=S)Nc4ccc(C(F)(F)F)cc4)CC3)c12	-4.6	2.7	12.8	0.2	46.9*	-0.9	-1.5
COc1ccccc1Nc1nnc(SCC(=O)Nc2cc(C)on2)s1	-2.5	0.3	10.2	-0.2	35.3*	20.9	3.9
O=C(COC(=O)/C=C/c1ccccc1)Nc1cc(C(F)(F)F)ccc1N1CCOCC1	-10.5	-3.3	10.3	-2.7	54.8*	74.8*	-8.3
CCCSc1nc(N)c2c3c(sc2n1)CN(C)CC3	-5.1	2.0	18.9	3.1	13.6	.	.
O=C(C[C@H]1C/C=C\CC[C@H](Cc2ccc(F)cc2)C(=O)O[C@@H](c2ccccc2)CNC1=O)N[C@H](CO)Cc1ccccc1	.	25.8	18.1	0.0	.	.	.
Cc1cccc(N2CCN(S(=O)(=O)c3ccc4c(c3)n(C)c(=O)c(=O)n4C)CC2C)c1 (stereo not given)	6.2	4.4	15.9	-4.4	35.5*	0.2	13.6
O=C(NC(=S)Nc1ccccc1N1CCCC1)c1ccccc1Br	-9.2	34.1	0.9	-4.2	-10.6	.	.
CCOc1ccc(NC(=O)CN(C)C(=O)/C=C/c2ccc(S(=O)(=O)N3CCCCCC3)cc2)cc1OCC	-0.9	-1.9	1.2	-4.5	32.5*	14.4	3.8
CCOc1ccc(NC(=O)c2ccc(C#CC(C)(C)O)cc2)cc1	9.2	-28.5	4.2	0.6	30.2*	12.4	1.4
CCOC(=O)c1c(C)c(C(=O)N2CCCCCC2)c(C)n1C	7.3	-8.9	4.8	13.9	5.1	.	.
CCN1C(=O)/C(=C2/C=Cc3cc(C)ccc3N2CC)N(C)C1=S	-3.0	-32.0	21.8	-264.4	29.0*	-2.5	-10.0
SMILES	ZTA DNA inh	Apaf-1 inh	PREPL inhibitor	UBC13 inh	EBNA-1 inhibitor	EBNA-1 confirm	ZTA counter trip
CC(C)(C)OC(=O)[C@H](CCCCN)NC(=O)c1nc[nH]c1C(=O)N[C@@H](CCCCN)C(=O)OC(C)(C)C	.	12.8	17.9	6.7	.	.	.
COc1ccc(/C=C/C(=O)Nc2ccccc2C(F)(F)F)cc1	8.4	-2.7	-2.3	13.0	32.5*	21.8	-3.4
O=C(N/N=C/c1ccc(F)cc1)c1cc(-c2ccc3c(c2)OCO3)n[nH]1	-2.2	-22.2	1.1	1.6	32.1*	16.1	4.2
Cc1nn2c(nc(N3CCCCC3)c3ccccc32)c1C=O	3.1	6.8	-2.8	0.2	-6.7	.	.
Nc1nonc1-n1nnc(C(=O)N/N=C/c2ccc(O)cc2)c1CN1CCCCCC1	5.9	-6.0	7.8	-14.0	11.8	.	.
Cc1nc2cc(C(=O)O)ccc2n1C1CCCCC1	-3.3	0.2	3.4	-9.2	-0.3	.	.
COc1ccc(NC(=S)Nc2cc(-c3ccccc3)[nH]n2)cc1Cl	-21.5	9.7	12.8	5.2	35.8*	-5.2	-8.1
CCOC(=O)Cc1cc(=O)[nH]c(/N=C(\N)Nc2ccc(C)cc2C)n1	4.8	-8.2	2.0	-3.6	47.0*	-1.6	-0.3
COc1ccccc1-c1sc2cc3c(cc2c1-c1ccc(OCCN2CCOCC2)cc1)OCO3	.	23.0	.	.	.	.	.
O=C(Nc1ccccc1F)c1cc2c(s1)-c1ccccc1S(=O)(=O)C2	-1.6	-17.2	-5.0	18.8	52.8*	56.6*	-0.9
CC(C)(C)n1nnnc1C(c1ccc(Cl)cc1)N1CCCc2ccccc21 (stereo not given)	0.7	16.3	-1.2	5.0	10.2	.	.
CCOC(=O)c1cnc(-n2nc(C)cc2C)nc1NC	-3.8	-6.4	18.7	-10.2	-6.0	.	.
COc1ccc(C([O-])=Nc2ccc[n+](-c3nc4ccccc4nc3NS(=O)(=O)c3ccccc3)c2)cc1	1.3	2.1	4.0	-3.6	28.8*	0.4	-6.5
CC(=O)Nc1ccc(NC(=O)CSc2ccc(-c3ccc4c(c3)OCO4)nn2)cc1	6.5	-10.5	1.2	-0.9	49.0*	24.1	2.8
CC1=N/C(=C\c2ccc([N+](=O)[O-])cc2)C(=O)N1c1ccc(Br)c(C)c1	2.1	0.6	11.8	-3.2	-0.6	.	.
CCN(CC)S(=O)(=O)c1ccc(C(=O)Nc2nnc(NC(=S)Nc3ccccc3)s2)cc1	-22.6	20.2	2.7	-2.3	38.5*	75.3*	-11.5
N#Cc1cc2c(nc1SCC(=O)Nc1nccs1)CCCCC2	-2.5	-0.3	18.3	24.7	30.1*	15.4	-6.8
O=S(=O)(NCc1ccccc1)c1ccc(S(=O)(=O)N(Cc2cccs2)CC2CCCO2)cc1 (stereo not given)	16.5	5.3	17.0	-15.3	34.5*	27.2	20.4
CC(=O)c1cccc(NC(=S)N2c3ccccc3CC2C)c1 (stereo not given)	11.8	-3.5	-6.2	4.0	13.4	.	.
COc1ccc(N(C(=O)c2ccco2)C(C(=O)NC2CCCC2)c2cccs2)c(OC)c1 (stereo not given)	17.5	3.1	10.8	4.8	54.6*	8.3	12.8

Source: PubChem
